According to the M2OR odorant receptor database:
Residue numbers refer to the chain shown, from its start.

Legend:
Conditions in all cases: stereoisomer not certain
[1] = system: T1, O1440
T1 sequence (whole entry): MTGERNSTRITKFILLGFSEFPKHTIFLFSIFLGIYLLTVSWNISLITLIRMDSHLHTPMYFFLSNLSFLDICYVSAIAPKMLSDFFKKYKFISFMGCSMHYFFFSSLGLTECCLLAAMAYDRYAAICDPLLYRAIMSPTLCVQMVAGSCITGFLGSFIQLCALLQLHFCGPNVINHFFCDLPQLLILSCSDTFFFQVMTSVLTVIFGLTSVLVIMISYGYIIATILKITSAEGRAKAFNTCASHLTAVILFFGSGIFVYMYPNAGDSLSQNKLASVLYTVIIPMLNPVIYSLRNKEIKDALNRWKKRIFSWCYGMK
Procedure, shortened: (§1)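 Each receptor–molecule pair is labelled responsive or non-responsive (inactive) according to whether the original authors judged the measured signal statistically different from baseline. The data were taken from the main text and supplementary material of published papers and checked for typos and inconsistencies. Assay methods differed by source, with transient luciferase assays in mammalian cell lines being common.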

[2] = system: T2, O13C8 A19D
T2 sequence (whole entry): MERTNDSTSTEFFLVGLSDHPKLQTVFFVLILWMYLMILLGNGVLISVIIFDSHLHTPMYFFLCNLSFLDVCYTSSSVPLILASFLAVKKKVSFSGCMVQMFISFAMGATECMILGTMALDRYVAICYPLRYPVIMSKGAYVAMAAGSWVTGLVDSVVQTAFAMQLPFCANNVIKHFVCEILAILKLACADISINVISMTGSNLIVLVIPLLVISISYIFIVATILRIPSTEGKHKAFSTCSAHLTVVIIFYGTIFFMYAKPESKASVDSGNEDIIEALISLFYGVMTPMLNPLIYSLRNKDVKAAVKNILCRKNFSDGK
Procedure, shortened: as §1

[3] = system: T3, O13C9 H17L V19G L23H
T3 sequence (whole entry): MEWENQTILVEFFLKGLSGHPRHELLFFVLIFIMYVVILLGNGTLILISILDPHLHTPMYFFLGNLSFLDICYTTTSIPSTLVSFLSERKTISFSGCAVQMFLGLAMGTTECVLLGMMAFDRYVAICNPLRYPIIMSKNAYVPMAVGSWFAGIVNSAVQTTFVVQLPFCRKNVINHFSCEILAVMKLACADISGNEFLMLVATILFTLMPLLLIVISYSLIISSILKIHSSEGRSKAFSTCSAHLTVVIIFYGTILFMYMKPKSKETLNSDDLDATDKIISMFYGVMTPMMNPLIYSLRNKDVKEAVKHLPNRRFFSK
Procedure, shortened: as §1

[4] = system: T4, O13C9 Q6H
T4 sequence (whole entry): T3 sequence (whole entry) with Q6H, L17H, G19V, H23L
Procedure, shortened: as §1

[5] = system: T5, O13F1 F18S T254M
T5 sequence (whole entry): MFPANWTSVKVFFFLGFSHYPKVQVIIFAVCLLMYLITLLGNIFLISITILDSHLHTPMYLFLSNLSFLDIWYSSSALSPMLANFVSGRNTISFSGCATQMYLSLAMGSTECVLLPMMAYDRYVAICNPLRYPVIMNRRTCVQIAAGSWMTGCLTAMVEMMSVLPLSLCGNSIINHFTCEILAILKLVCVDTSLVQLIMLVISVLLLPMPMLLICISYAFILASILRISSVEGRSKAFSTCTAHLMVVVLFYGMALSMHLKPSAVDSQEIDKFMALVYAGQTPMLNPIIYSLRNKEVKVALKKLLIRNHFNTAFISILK
Procedure, shortened: as §1

[6] = system: T6, O13F1 F18S
T6 sequence (whole entry): T5 sequence (whole entry) with M254T
Procedure, shortened: as §1

[7] = system: T7, O13G1 K46I M146L
T7 sequence (whole entry): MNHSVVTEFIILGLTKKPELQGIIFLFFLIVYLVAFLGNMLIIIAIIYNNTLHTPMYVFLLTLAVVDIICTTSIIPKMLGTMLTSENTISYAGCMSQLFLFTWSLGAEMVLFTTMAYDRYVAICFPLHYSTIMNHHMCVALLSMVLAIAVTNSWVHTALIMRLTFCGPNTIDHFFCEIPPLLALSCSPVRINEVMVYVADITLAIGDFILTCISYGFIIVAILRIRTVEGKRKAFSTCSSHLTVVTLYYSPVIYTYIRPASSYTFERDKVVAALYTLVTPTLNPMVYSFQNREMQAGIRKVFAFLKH
Procedure, shortened: as §1

[8] = system: T8, O13G1
T8 sequence (whole entry): T7 sequence (whole entry) with I46K, I132V, L146M
Procedure, shortened: as §1

[9] = system: T9, O13H1 Y266S
T9 sequence (whole entry): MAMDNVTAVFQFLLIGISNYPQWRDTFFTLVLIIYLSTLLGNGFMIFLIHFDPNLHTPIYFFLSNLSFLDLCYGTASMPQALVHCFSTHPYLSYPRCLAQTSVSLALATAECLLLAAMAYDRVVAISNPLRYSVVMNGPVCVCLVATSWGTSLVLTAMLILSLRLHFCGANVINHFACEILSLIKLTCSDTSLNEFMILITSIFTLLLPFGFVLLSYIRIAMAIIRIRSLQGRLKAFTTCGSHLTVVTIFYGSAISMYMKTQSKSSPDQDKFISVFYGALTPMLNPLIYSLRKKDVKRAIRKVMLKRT
Procedure, shortened: as §1

[10] = system: T10, O13J1
T10 sequence (whole entry): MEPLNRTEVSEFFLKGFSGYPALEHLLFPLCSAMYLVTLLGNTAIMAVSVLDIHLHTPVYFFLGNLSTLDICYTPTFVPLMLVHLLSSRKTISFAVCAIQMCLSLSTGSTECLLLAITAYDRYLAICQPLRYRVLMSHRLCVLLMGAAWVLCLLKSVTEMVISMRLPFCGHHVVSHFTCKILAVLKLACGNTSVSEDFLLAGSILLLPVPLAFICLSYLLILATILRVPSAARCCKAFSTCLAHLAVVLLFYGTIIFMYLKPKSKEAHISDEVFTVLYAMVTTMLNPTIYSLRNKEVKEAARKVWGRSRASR
Procedure, shortened: as §1
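Also: active if original authors judged signal statistically different from baseline.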

Compound: O=C1CCCCCCC=CCCCCCCC1
- odorant receptor agonist call [1]: active

Compound: CC1=NC(C)C(C)S1 (centres undefined)
- odorant receptor agonist call [2]: inactive
- odorant receptor agonist call [3]: inactive
- odorant receptor agonist call [4]: inactive
- odorant receptor agonist call [5]: inactive
- odorant receptor agonist call [6]: inactive
- odorant receptor agonist call [7]: inactive
- odorant receptor agonist call [8]: inactive
- odorant receptor agonist call [9]: inactive
- odorant receptor agonist call [10]: inactive

Compound: CC1=C(O)C(=O)OC1C (centres undefined)
- odorant receptor agonist call [2]: inactive
- odorant receptor agonist call [3]: inactive
- odorant receptor agonist call [4]: inactive
- odorant receptor agonist call [5]: inactive
- odorant receptor agonist call [6]: inactive
- odorant receptor agonist call [7]: inactive
- odorant receptor agonist call [8]: inactive
- odorant receptor agonist call [9]: inactive
- odorant receptor agonist call [10]: inactive

Compound: Cc1cnc(C)c(C)n1
- odorant receptor agonist call [2]: inactive
- odorant receptor agonist call [3]: inactive
- odorant receptor agonist call [4]: inactive
- odorant receptor agonist call [5]: inactive
- odorant receptor agonist call [6]: inactive
- odorant receptor agonist call [7]: inactive
- odorant receptor agonist call [8]: inactive
- odorant receptor agonist call [9]: inactive
- odorant receptor agonist call [10]: inactive

Compound: CC1CC=CCCCCCCCCCC(=O)C1 (centres undefined)
- odorant receptor agonist call [1]: active

Compound: CCC1OC(=O)C(O)=C1C (centres undefined)
- odorant receptor agonist call [2]: inactive
- odorant receptor agonist call [3]: inactive
- odorant receptor agonist call [4]: inactive
- odorant receptor agonist call [5]: inactive
- odorant receptor agonist call [6]: inactive
- odorant receptor agonist call [7]: inactive
- odorant receptor agonist call [8]: inactive
- odorant receptor agonist call [9]: inactive
- odorant receptor agonist call [10]: inactive

Compound: C1CCCCCCCCCCCCCC1
- odorant receptor agonist call [1]: inactive

Compound: CCC1OC(C)=C(O)C1=O (centres undefined)
- odorant receptor agonist call [2]: inactive
- odorant receptor agonist call [3]: inactive
- odorant receptor agonist call [4]: inactive
- odorant receptor agonist call [5]: inactive
- odorant receptor agonist call [6]: inactive
- odorant receptor agonist call [7]: inactive
- odorant receptor agonist call [8]: inactive
- odorant receptor agonist call [9]: inactive
- odorant receptor agonist call [10]: inactive

Compound: O=C1CCCC=CCCCCCCCCCC1
- odorant receptor agonist call [1]: active

Compound: O=C1CCCCCCCCC1
- odorant receptor agonist call [1]: inactive

Compound: O=C1CCCCCCCCCC1
- odorant receptor agonist call [1]: inactive

Compound: CCCC(S)CCOC(C)=O (centres undefined)
- odorant receptor agonist call [2]: inactive
- odorant receptor agonist call [3]: inactive
- odorant receptor agonist call [4]: inactive
- odorant receptor agonist call [5]: inactive
- odorant receptor agonist call [6]: inactive
- odorant receptor agonist call [7]: inactive
- odorant receptor agonist call [8]: inactive
- odorant receptor agonist call [9]: inactive
- odorant receptor agonist call [10]: inactive

Compound: CCCCCCC=CCCC=O
- odorant receptor agonist call [2]: inactive
- odorant receptor agonist call [3]: inactive
- odorant receptor agonist call [4]: inactive
- odorant receptor agonist call [6]: inactive
- odorant receptor agonist call [7]: inactive
- odorant receptor agonist call [8]: inactive
- odorant receptor agonist call [9]: inactive
- odorant receptor agonist call [10]: inactive

Compound: CC1CCCCCCCCCCCCC(=O)C1 (centres undefined)
- odorant receptor agonist call [1]: active

Compound: CC1CCCCCCCCCCCC(=O)C1 (centres undefined)
- odorant receptor agonist call [1]: active

Compound: CC(=O)c1c(C)c([N+](=O)[O-])c(C(C)(C)C)c([N+](=O)[O-])c1C
- odorant receptor agonist call [1]: active

Compound: O=C1C=CCCCCCCCCCCCCO1
- odorant receptor agonist call [1]: active

Compound: CC1=C(O)C(=O)C(C)O1 (centres undefined)
- odorant receptor agonist call [2]: inactive
- odorant receptor agonist call [3]: inactive
- odorant receptor agonist call [4]: inactive
- odorant receptor agonist call [5]: inactive
- odorant receptor agonist call [6]: inactive
- odorant receptor agonist call [7]: inactive
- odorant receptor agonist call [8]: inactive
- odorant receptor agonist call [9]: inactive
- odorant receptor agonist call [10]: inactive

Compound: CC1C(C)(C)C2=C(C(=O)CCC2)C1(C)C (centres undefined)
- odorant receptor agonist call [1]: inactive

Compound: CC1CC=CCCCCCCCCC(=O)C1 (centres undefined)
- odorant receptor agonist call [1]: active

Compound: CCC(=O)OCC(C)(C)OC(C)C1CCCC(C)(C)C1 (centres undefined)
- odorant receptor agonist call [1]: inactive

Compound: CCCCCCCC(=O)CCCCCCC
- odorant receptor agonist call [1]: inactive

Compound: O=C1CCCCCC=CCCCCCCCCO1
- odorant receptor agonist call [1]: active

Compound: CCCCCCCCCCCCCC(C)=O
- odorant receptor agonist call [1]: inactive

Compound: OC1CCCCCCCCCCCCCC1
- odorant receptor agonist call [1]: active

Compound: O=C1CCCCCCCCCCCCCC1
- odorant receptor agonist call [1]: active
